Converted amounts (≈) assume the structure as drawn. The source made the active and inactive calls. The rule behind the calls is not given here.
Key:
[1] = Antimicrobial activity against Candida mycoderma ATCC 9888 incubated for 24 hrs by NCCLS protocol based method; assay type: functional, Candida vini; settings: Kregervanrija fluxuum, ATCC 9888, 24 h
Candida albicans = assay: Antimicrobial activity against Candida albicans ATCC 10231 incubated for 24 hrs by NCCLS protocol based method; settings: ATCC 10231, 24 h
Cyberlindnera jadinii = assay: Antimicrobial activity against Candida utilis ATCC 9950 incubated for 24 hrs by NCCLS protocol based method; assay type: functional; settings: Williopsis jadinii, ATCC 9950, 24 h
Aspergillus flavus = assay: Antimicrobial activity against Aspergillus flavus ATCC 204304 incubated for 24 hrs by NCCLS protocol based method; assay type: functional; settings: ATCC 204304, 24 h
Saccharomyces cerevisiae = assay: Antimicrobial activity against beer yeast ATCC 9763 incubated for 24 hrs by NCCLS protocol based method; assay type: functional; settings: ATCC 9763, 24 h
Pseudomonas aeruginosa = assay: Antimicrobial activity against Pseudomonas aeruginosa ATCC 27853 incubated for 24 hrs by NCCLS protocol based method; assay type: functional; settings: ATCC 27853, 24 h
Outline: (§1)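 Two-fold serial broth microdilution in 96-well plates per NCCLS standards. MIC (µg/mL) taken as the lowest concentration giving complete growth inhibition. Berberine, chloromycin and norfloxacin were positive controls for bacteria; fluconazole for fungi.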

Staphylococcus aureus [2] = assay: Antimicrobial activity against Staphylococcus aureus ATCC 25923 incubated for 24 hrs by NCCLS protocol based method; assay type: functional; settings: ATCC 25923, 24 h; outline: as §1
Proteus hauseri = assay: Antimicrobial activity against Bacillus proteus ATCC13315 incubated for 24 hrs by NCCLS protocol based method; assay type: functional; settings: ATCC13315, 24 h; outline: as §1
Bacillus subtilis = assay: Antimicrobial activity against Bacillus subtilis ATCC 6633 incubated for 24 hrs by NCCLS protocol based method; assay type: functional; settings: ATCC 6633, 24 h; outline: as §1
Micrococcus luteus = assay: Antimicrobial activity against Micrococcus luteus ATCC 4698 incubated for 24 hrs by NCCLS protocol based method; assay type: functional; settings: ATCC 4698, 24 h; outline: as §1
[3] = Antimicrobial activity against Eberthella typhosa ATCC 14028 incubated for 24 hrs by NCCLS protocol based method; assay type: functional; settings: ATCC 14028, 24 h
Outline: (§2)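 Standard two-fold serial broth microdilution in 96-well plates per NCCLS; MIC (µg/mL) read as lowest concentration giving complete inhibition of microbial growth. Berberine, chloromycin and norfloxacin served as positive controls.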

Staphylococcus aureus [4] = assay: Antimicrobial activity against methicillin-resistant Staphylococcus aureus N315 incubated for 24 hrs by NCCLS protocol based method; assay type: functional; settings: N315, 24 h; outline: as §2
Escherichia coli = assay: Antimicrobial activity against Escherichia coli JM109 incubated for 24 hrs by NCCLS protocol based method; assay type: functional; settings: JM109, 24 h; outline: as §1
HepG2 [5] = assay: (§3) Cytotoxicity against human HepG2 cells assessed as cell viability at 6.25 to 100 ug/ml by MTT assay; assay type: cell-based; settings: hepg2
Outline: (§4)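 HepG2 cells exposed to compound up to 100 μg/mL. Viability read by colorimetric MTT assay with berberine as control. Mean of three parallels ± one standard deviation.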

HepG2 [6] = assay: Induction of ROS production in human HepG2 cells at 6.25 to 100 uM by DCFH-DA as probe based fluorescence microscopy; assay type: functional, cell-based
Outline: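 Intracellular ROS detected with the fluorescent probe DCFH-DA and imaged by fluorescence microscopy. Compounds tested at 6.25, 12.5, 25, 50 and 100 μM, with berberine for comparison.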

Calf thymus DNA [7] = assay: Binding affinity to calf thymus DNA by neutral red dye based UV-Visible spectroscopy; assay type: nucleic-acid assay; settings: Bos taurus
Calf thymus DNA [8] = assay: Binding affinity to calf thymus DNA by UV-Visible spectroscopy; assay type: nucleic-acid assay; settings: Bos taurus
Outline: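 Calf thymus DNA held at a fixed concentration in Tris-HCl buffer pH 7.4, titrated with increasing compound. UV-vis absorption spectra recorded in 1.0 cm quartz cells, following the 260 nm DNA band. DNA concentration set from A260 using ε260 = 6600 L mol⁻¹ cm⁻¹ per phosphate. Purity confirmed by A260/A280 > 1.8.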

[9] = as §3; assay type: cell-based; settings: HepG2 cells, read-out: Activity; outline: as §4

SMILES	MIC80 [1] [µg/mL]	MIC80 (Candida albicans) [µg/mL]	MIC80 (Cyberlindnera jadinii) [µg/mL]	MIC80 (Aspergillus flavus) [µg/mL]	MIC80 (Saccharomyces cerevisiae) [µg/mL]	MIC (Pseudomonas aeruginosa) [µg/mL]	MIC (Staphylococcus aureus [2]) [µg/mL]	MIC (Proteus hauseri) [µg/mL]	MIC (Bacillus subtilis) [µg/mL]	MIC (Micrococcus luteus) [µg/mL]	MIC [3] [µg/mL]	MIC (Staphylococcus aureus [4]) [µg/mL]	MIC (Escherichia coli) [µg/mL]	Activity (HepG2 [5])	Activity (HepG2 [6])	Activity (Calf thymus DNA [7])	K (Calf thymus DNA [8]) [×10³ L/mol]	viability [9] [%]
OC(Cn1cncn1)(Cn1cncn1)c1ccc(F)cc1F [FLUCONAZOLE]	32 (≈ 104 µM)	32 (≈ 104 µM)	8 (≈ 26.1 µM)	256 (≈ 836 µM)	16 (≈ 52.2 µM)													
CCCCc1nccn1Cc1cc(OC)c(O)c2c[n+]3c(cc12)-c1cc2c(cc1CC3)OCO2.[Cl-]	256	64	256	64	64	128	32	128	64	32	128	32	128					
CCc1nccn1Cc1cc(OC)c(O)c2c[n+]3c(cc12)-c1cc2c(cc1CC3)OCO2.[Cl-]	256	64	64	128	16	64	8	64	32	16	64	16	32					
CCCc1nccn1Cc1cc(OC)c(O)c2c[n+]3c(cc12)-c1cc2c(cc1CC3)OCO2.[Cl-]	128	64	128	128	32	128	16	64	64	32	64	32	64					
COc1cc(Cn2cnc(C)c2)c2cc3[n+](cc2c1O)CCc1cc2c(cc1-3)OCO2.[Cl-]	128	128	64	64	32	128	8	32	32	16	64	32	32					
COc1cc(Cn2cc(C)nc2C)c2cc3[n+](cc2c1O)CCc1cc2c(cc1-3)OCO2.[Cl-]	128	128	128	128	256	128	64	128	128	64	128	64	128					
CCCCCCCCCCCCCCCCCc1nccn1Cc1cc(OC)c(O)c2c[n+]3c(cc12)-c1cc2c(cc1CC3)OCO2.[Cl-]	256	256	512	256	256	256	256	256	256	256	512	128	256					
COc1ccc2cc3[n+](cc2c1OC)CCc1cc2c(cc1-3)OCO2.[Cl-] [BERBERINE CHLORIDE]	128	512	256	512	128	256	512	256	512	512	512	128	512	Toxic				
CCc1nc(C)cn1Cc1cc(OC)c(O)c2c[n+]3c(cc12)-c1cc2c(cc1CC3)OCO2.[Cl-]	128	128	128	128	128	128	64	128	128	64	128	64	128					
CCn1cc(C(=O)O)c(=O)c2cc(F)c(N3CCNCC3)cc21 [NORFLOXACIN]						2 (≈ 6.26 µM)	2 (≈ 6.26 µM)	4 (≈ 12.5 µM)	1 (≈ 3.13 µM)	2 (≈ 6.26 µM)	4 (≈ 12.5 µM)	8 (≈ 25.1 µM)	16 (≈ 50.1 µM)					
COc1cc(Cn2ccnc2)c2cc3[n+](cc2c1O)CCc1cc2c(cc1-3)OCO2.[Cl-]	128	64	32	64	32	64	32	64	8	16	1	32	32		Active	Active	5.22	> 87
COc1cc(Cn2ccnc2C)c2cc3[n+](cc2c1O)CCc1cc2c(cc1-3)OCO2.[Cl-]	128	64	32	32	16	64	16	64	64	16	32	32	32					
CCCCCCCCCCCc1nccn1Cc1cc(OC)c(O)c2c[n+]3c(cc12)-c1cc2c(cc1CC3)OCO2.[Cl-]	128	128	256	256	128	256	128	128	128	128	256	64	256					
